The text below walks through data of ChEMBL document CHEMBL1157487, “Discovery of potent CCR4 antagonists: Synthesis and structure-activity relationship study of 2,4-diaminoquinazolines” (Bioorg Med Chem, 2008).

Each structure is given as a SMILES string. Bounds are passed on as bounds.

In one test the target is T1, C-C chemokine receptor type 4 (Homo sapiens) (UniProt P51679).
T1 sequence (whole entry): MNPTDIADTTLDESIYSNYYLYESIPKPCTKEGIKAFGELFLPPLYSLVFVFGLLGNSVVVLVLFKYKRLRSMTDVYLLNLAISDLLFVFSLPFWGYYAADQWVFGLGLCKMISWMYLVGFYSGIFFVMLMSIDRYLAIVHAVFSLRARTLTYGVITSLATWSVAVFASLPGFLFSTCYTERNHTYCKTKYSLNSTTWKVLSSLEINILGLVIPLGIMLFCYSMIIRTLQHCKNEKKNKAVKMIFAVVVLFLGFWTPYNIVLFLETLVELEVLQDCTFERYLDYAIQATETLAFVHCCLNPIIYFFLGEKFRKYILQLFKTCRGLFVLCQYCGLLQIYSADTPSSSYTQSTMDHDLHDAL
Kind of test: Antagonist activity at human CCR4 receptor expressed in mouse B300-19 cells assessed as CCL22-induced chemotaxis by bioluminescent assay. Format: functional, cell-based. The method in brief:
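Stably transfected B300-19 cells (human CCR4 cDNA, G418 selection) at 5×10^6 cells/mL in RPMI 1640 with 0.1% BSA, pretreated with test compound; placed over 3 nM human CCL22 in 5-µm-pore polycarbonate filter chambers, 3 h, 37 °C, 5% CO2. Migrated cells quantified by ATP bioluminescence. Controls without compound or without CCL22. Triplicate, four concentrations. IC50 by non-linear curve fitting.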
As for `COc1ccc2c(NC3CCCCCC3)nc(N3CCC(N4CCCC4)CC3)nc2c1`, the Activity was found to be 0.12 µM.

Take `COc1ccc2nc(N3CCC(N4CCCC4)CC3)nc(NC3CCCCCC3)c2c1`: the Activity was 0.41 µM.

Regarding `COc1cc2nc(N3CCC(N4CCCCC4)CC3)nc(NC3CCCCCC3)c2cc1OC`, the Activity was 0.14 µM.

Turning to `COc1cc2nc(N3CCC(NC4CCCC4)CC3)nc(NC3CCCCCC3)c2cc1OC`, the Activity was found to be 0.1 µM.

On to `COc1cc2nc(N3CCC(N(C)C4CCCC4)CC3)nc(NC3CCCCCC3)c2cc1OC`, for which the Activity came to 0.12 µM.

Take `COc1cc2nc(N3CCC(N4CCC(F)CC4)CC3)nc(NC3CCCCCC3)c2cc1OC`: the Activity is 0.31 µM.

Regarding `c1ccc2c(NC3CCCCCC3)nc(N3CCC(N4CCCC4)CC3)nc2c1`, the Activity is 1.4 µM.

Turning to `COc1cc2nc(N3CCN(C4CCCCC4)CC3)nc(NC3CCCCCC3)c2cc1OC`, the Activity was found to be 0.23 µM.

For a further test, the target named is T1, C-C chemokine receptor type 4 (Homo sapiens). Kind of test: Antagonist activity at human CCR4 receptor expressed in mouse B300-19 cells assessed as CCL22-induced chemotaxis at 1 uM by bioluminescent assay. Format: functional, cell-based.
Take `COc1cc2nc(C3CCN(C4CCCCC4)CC3)nc(NC3CCCCCC3)c2cc1OC`: the inhibition turned out to be 12%.

The target is the same in the next test. Kind of test: Displacement of [125I]CCl22 from human CCR4 receptor expressed in mouse B300-19 cells at 1 uM by SPA. Format: cell-based. The method, boiled down:
(§1)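 SPA on whole human CCR4-expressing B300-19 cells (2×10^5/well) with 25 pM [125I]CCL22 and WGA SPA beads, test compound, in 50 mM Hepes pH 7.4, 5 mM MgCl2, 1 mM CaCl2, 0.1% BSA; 2 h, 25 °C. Nonspecific binding defined with 10 nM unlabeled CCL22. Duplicate, four concentrations, usually two determinations averaged. IC50 by non-linear curve fitting.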
`COc1cc2nc(N3CCC(N4CCCC4)CC3)nc(N3CCCCC3)c2cc1OC` came in with an inhibition of 19%.

For the compound `COc1cc2nc(N3CCC(N4CCCC4)CC3)nc(N3CCOCC3)c2cc1OC`, the inhibition turned out to be 2%.

Turning to `COc1cc2nc(N3CCCCC3)nc(NC3CCCCCC3)c2cc1OC`, the inhibition turned out to be 11%.

The compound `COc1cc2nc(N3CCC(N4CCCC4)CC3)nc(NC3CCC(C(C)(C)C)CC3)c2cc1OC` (stereo unspecified) returned an inhibition of less than 0%.

`COc1cc2nc(NCCCN3CCCC3=O)nc(NC3CCCCCC3)c2cc1OC`: the inhibition was determined as 8%.

`COc1cc2nc(N3CCC(C(N)=O)CC3)nc(NC3CCCCCC3)c2cc1OC`: the inhibition is less than 0%.

`COc1cc2nc(N3CCC(N4CCCC4)CC3)nc(NC3CCCCNC3=O)c2cc1OC` (stereo unspecified) came in with an inhibition of 16%.

`COc1cc2nc(NCc3cccs3)nc(NC3CCCCCC3)c2cc1OC`: the inhibition was less than 0%.

For the compound `COc1cc2nc(N3CCN(C)CC3)nc(NC3CCCCCC3)c2cc1OC`, the inhibition was less than 0%.

The compound `COc1cc2nc(N3CCC(O)CC3)nc(NC3CCCCCC3)c2cc1OC` yielded an inhibition of 3%.

With `COc1cc2nc(N3CCC(N4CCCC4)CC3)nc(NCc3ccccc3)c2cc1OC`, the inhibition was less than 0%.

In the case of `COc1cc2nc(N3CCC(N4CCCCC4)CC3)nc(NC3CCCCCC3)c2cc1OC`, the inhibition was 100%.

`COc1cc2nc(N3CCC(NC4CCCC4)CC3)nc(NC3CCCCCC3)c2cc1OC`: the inhibition was determined as 4%.

`COc1cc2nc(N3CCC(N(C)C4CCCC4)CC3)nc(NC3CCCCCC3)c2cc1OC` came in with an inhibition of 0%.

As to `COc1cc2nc(N3CCC(N4CCC(F)CC4)CC3)nc(NC3CCCCCC3)c2cc1OC`, the inhibition was found to be 0%.

As for `COc1cc2nc(N3CCN(C4CCCCC4)CC3)nc(NC3CCCCCC3)c2cc1OC`, the inhibition was 0%.

A further test deals with T2, C-C chemokine receptor type 4 (Homo sapiens, UniProt P51679).
T2 sequence (P51679 whole entry): T1 sequence (whole entry)
Kind of test: Antagonist activity at human CCR4 receptor expressed in mouse B300-19 cells by [35S]GTPgammaS binding assay. Format: functional, cell-based. The method, boiled down: (§2)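 Membranes from human CCR4-expressing B300-19 cells (1 µg protein/well) with 150 pM [35S]GTPγS, 2 µM GDP, 3 nM MDC (CCL22), WGA SPA beads, test compound in 20 mM Hepes-NaOH pH 7.05, 100 mM NaCl, 5 mM MgCl2, 0.2% BSA; 1.5 h, 25 °C. Percent inhibition against no-compound and no-CCL22 controls. Duplicate, four concentrations, usually two determinations averaged. IC50 by non-linear fitting.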
`COc1ccc2c(NC3CCCCCC3)nc(N3CCC(N4CCCC4)CC3)nc2c1` had a half-inhibitory concentration (IC50) of 13 nM. This counts as double-digit nanomolar.

Regarding `COc1ccc2nc(N3CCC(N4CCCC4)CC3)nc(NC3CCCCCC3)c2c1`, the IC50 amounted to 31 nM.

In turn, `COc1cc2nc(C3CCN(C4CCCCC4)CC3)nc(NC3CCCCCC3)c2cc1OC` showed an IC50 of 510 nM. This IC50 is about 16-fold higher than that of the compound before.

The compound `COc1cc2nc(N3CCC(N4CCCCC4)CC3)nc(NC3CCCCCC3)c2cc1OC` showed an IC50 of 18 nM.

In turn, `COc1cc2nc(N3CCC(NC4CCCC4)CC3)nc(NC3CCCCCC3)c2cc1OC` registered an IC50 of 13 nM.

Regarding `COc1cc2nc(N3CCC(N(C)C4CCCC4)CC3)nc(NC3CCCCCC3)c2cc1OC`, the IC50 came out at 18 nM.

`COc1cc2nc(N3CCC(N4CCC(F)CC4)CC3)nc(NC3CCCCCC3)c2cc1OC` showed an IC50 of 32 nM.

For the compound `c1ccc2c(NC3CCCCCC3)nc(N3CCC(N4CCCC4)CC3)nc2c1`, the IC50 is 200 nM.

Compound `COc1cc2nc(N3CCN(C4CCCCC4)CC3)nc(NC3CCCCCC3)c2cc1OC` had an IC50 of 55 nM.

A further test addresses T3, C-C chemokine receptor type 4 (Mus musculus) (UniProt P51680).
T3 sequence (whole entry): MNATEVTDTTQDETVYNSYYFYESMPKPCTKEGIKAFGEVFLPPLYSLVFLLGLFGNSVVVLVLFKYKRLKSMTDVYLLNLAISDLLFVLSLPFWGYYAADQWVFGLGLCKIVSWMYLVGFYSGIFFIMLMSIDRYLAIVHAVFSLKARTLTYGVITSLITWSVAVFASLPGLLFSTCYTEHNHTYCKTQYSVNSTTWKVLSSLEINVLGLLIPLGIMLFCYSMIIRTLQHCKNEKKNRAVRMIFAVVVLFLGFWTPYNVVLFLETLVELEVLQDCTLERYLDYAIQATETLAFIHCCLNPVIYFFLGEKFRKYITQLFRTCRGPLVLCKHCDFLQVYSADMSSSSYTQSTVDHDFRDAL
Kind of test: Antagonist activity at mouse CCR4 receptor expressed in mouse B300-19 cells assessed as CCL22-induced chemotaxis by bioluminescent assay. The test is classed as functional, cell-based. The method, boiled down: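 Chemotaxis of B300-19 stable transformants carrying mouse CCR4 cDNA, suspended at 5×10^6 cells/mL in RPMI 1640 plus 0.1% BSA with test compound; 1 nM mouse CCL22 in lower wells, 5-µm pore filters, 3 h at 37 °C, 5% CO2. Migrated cells counted by ATP bioluminescence. Triplicate at four concentrations. IC50 from non-linear curve fit.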
On to `COc1ccc2c(NC3CCCCCC3)nc(N3CCC(N4CCCC4)CC3)nc2c1`, for which the Activity came to 0.22 µM.

In the case of `COc1ccc2nc(N3CCC(N4CCCC4)CC3)nc(NC3CCCCCC3)c2c1`, the Activity was 0.8 µM.

Take `COc1cc2nc(N3CCC(N4CCCCC4)CC3)nc(NC3CCCCCC3)c2cc1OC`: the Activity came to 0.039 µM.

For `COc1cc2nc(N3CCC(N(C)C4CCCC4)CC3)nc(NC3CCCCCC3)c2cc1OC`, the Activity stood at 0.35 µM.

Take `COc1cc2nc(N3CCC(N4CCC(F)CC4)CC3)nc(NC3CCCCCC3)c2cc1OC`: the Activity came to 0.6 µM.

Turning to `COc1cc2nc(N3CCN(C4CCCCC4)CC3)nc(NC3CCCCCC3)c2cc1OC`, the Activity stood at 0.21 µM.

In a further test the target is T1, C-C chemokine receptor type 4 (Homo sapiens). Kind of test: Antagonist activity at human CCR4 receptor expressed in mouse B300-19 cells at 1 uM by [35S]GTPgammaS binding assay. The test is classed as functional, cell-based. The method, boiled down:
as §2
As to `COc1ccc2c(NC3CCCCCC3)nc(N3CCC(N4CCCC4)CC3)nc2c1`, the inhibition was 10%.

As for `COc1cc2nc(N3CCC(N4CCCC4)CC3)nc(N3CCCCC3)c2cc1OC`, the inhibition is 8%.

Consider `COc1cc2nc(N3CCC(N4CCCC4)CC3)nc(N3CCOCC3)c2cc1OC`, for which the inhibition was less than 0%.

On to `COc1ccc2nc(N3CCC(N4CCCC4)CC3)nc(NC3CCCCCC3)c2c1`, for which the inhibition is 10%.

In turn, `COc1cc2nc(N3CCCCC3)nc(NC3CCCCCC3)c2cc1OC` showed an inhibition of 7%.

For the compound `COc1cc2nc(N3CCC(N4CCCC4)CC3)nc(NC3CCC(C(C)(C)C)CC3)c2cc1OC` (stereo unspecified), the inhibition was 11%.

`COc1cc2nc(C3CCN(C4CCCCC4)CC3)nc(NC3CCCCCC3)c2cc1OC` yielded an inhibition of 10%.

`COc1cc2nc(NCCCN3CCCC3=O)nc(NC3CCCCCC3)c2cc1OC` yielded an inhibition of 8%.

With `COc1cc2nc(N3CCC(C(N)=O)CC3)nc(NC3CCCCCC3)c2cc1OC`, the inhibition came to 17%.

As to `COc1cc2nc(N3CCC(N4CCCC4)CC3)nc(NC3CCCCNC3=O)c2cc1OC` (stereo unspecified), the inhibition is 16%.

`COc1cc2nc(NCc3cccs3)nc(NC3CCCCCC3)c2cc1OC`: the inhibition stood at 0%.

In the case of `COc1cc2nc(N3CCN(C)CC3)nc(NC3CCCCCC3)c2cc1OC`, the inhibition is 13%.

As for `COc1cc2nc(N3CCC(O)CC3)nc(NC3CCCCCC3)c2cc1OC`, the inhibition is less than 0%.

Consider `COc1cc2nc(N3CCC(N4CCCC4)CC3)nc(NCc3ccccc3)c2cc1OC`, for which the inhibition came out at 10%.

`COc1cc2nc(N3CCC(N4CCCCC4)CC3)nc(NC3CCCCCC3)c2cc1OC`: the inhibition was 92%.

`COc1cc2nc(N3CCC(NC4CCCC4)CC3)nc(NC3CCCCCC3)c2cc1OC` yielded an inhibition of less than 0%.

In turn, `COc1cc2nc(N3CCC(N(C)C4CCCC4)CC3)nc(NC3CCCCCC3)c2cc1OC` returned an inhibition of 10%.

As to `COc1cc2nc(N3CCC(N4CCC(F)CC4)CC3)nc(NC3CCCCCC3)c2cc1OC`, the inhibition was 10%.

`c1ccc2c(NC3CCCCCC3)nc(N3CCC(N4CCCC4)CC3)nc2c1`: the inhibition was determined as 10%.

`COc1cc2nc(N3CCN(C4CCCCC4)CC3)nc(NC3CCCCCC3)c2cc1OC` registered an inhibition of 10%.

A further test addresses T2, C-C chemokine receptor type 4. Kind of test: Displacement of [125I]CCl22 from human CCR4 receptor expressed in mouse B300-19 cells by SPA. The test is classed as cell-based. The method, boiled down:
as §1
For the compound `COc1cc2nc(N3CCC(N4CCCCC4)CC3)nc(NC3CCCCCC3)c2cc1OC`, the IC50 was 73 nM.
